According to ChEMBL document CHEMBL2157880, “Synthesis, antimycobacterial and antibacterial activity of ciprofloxacin derivatives containing a N-substituted benzyl moiety” (2012):
In brackets after ≈: the same amount, converted by molar mass.

tested on: Pseudomonas aeruginosa; test: Antibacterial activity against Pseudomonas aeruginosa 10-18 after 18 to 24 hrs by NCCLS method; type: functional
Summary of the method: (§1)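 Standard NCCLS (M100-S11) MIC testing against Gram-positive and Gram-negative strains. Plates were incubated at 35 °C for 18–24 h. The MIC was read as the lowest concentration giving complete inhibition of visible bacterial growth.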

Structure (SMILES) | MIC [µg/mL]
COc1cc(CN2CCN(c3cc4c(cc3F)c(=O)c(C(=O)O)cn4C3CC3)CC2)ccc1OCc1ccccc1 | 32 (≈ 57.4 µM)

tested on: Klebsiella pneumoniae; test: Antibacterial activity against extended spectrum beta-lactamases producing Klebsiella pneumoniae 10-1 after 18 to 24 hrs by NCCLS method; type: functional; summary of the method: as §1

Structure (SMILES) | MIC [µg/mL]
COc1cc(CN2CCN(c3cc4c(cc3F)c(=O)c(C(=O)O)cn4C3CC3)CC2)ccc1OCc1ccccc1 | > 128

tested on: Staphylococcus aureus; test: Antibacterial activity against methicillin-resistant Staphylococcus aureus 10-11 after 18 to 24 hrs by NCCLS method; type: functional
Summary of the method: (§2)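 Incubated at 35 °C for 18–24 h under NCCLS (M100-S11) standards. MIC was read as the lowest concentration giving complete inhibition of visible bacterial growth.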

Structure (SMILES) | MIC [µg/mL]
COc1cc(CN2CCN(c3cc4c(cc3F)c(=O)c(C(=O)O)cn4C3CC3)CC2)ccc1OCc1ccccc1 | > 128

tested on: Klebsiella pneumoniae; test: Antibacterial activity against extended spectrum beta-lactamases producing Klebsiella pneumoniae 10-2 after 18 to 24 hrs by NCCLS method; type: functional; summary of the method: as §1

Structure (SMILES) | MIC [µg/mL]
COc1cc(CN2CCN(c3cc4c(cc3F)c(=O)c(C(=O)O)cn4C3CC3)CC2)ccc1OCc1ccccc1 | > 128

tested on: Streptococcus pneumoniae; test: Antibacterial activity against Streptococcus pneumoniae 10-6 after 18 to 24 hrs by NCCLS method; type: functional; summary of the method: as §1

Structure (SMILES) | MIC [µg/mL]
COc1cc(CN2CCN(c3cc4c(cc3F)c(=O)c(C(=O)O)cn4C3CC3)CC2)ccc1OCc1ccccc1 | 32 (≈ 57.4 µM)

tested on: Escherichia coli; test: Antibacterial activity against Escherichia coli 10-3 after 18 to 24 hrs by NCCLS method; type: functional; summary of the method: as §1

Structure (SMILES) | MIC [µg/mL]
COc1cc(CN2CCN(c3cc4c(cc3F)c(=O)c(C(=O)O)cn4C3CC3)CC2)ccc1OCc1ccccc1 | > 128

tested on: Escherichia coli; test: Antibacterial activity against extended spectrum beta-lactamases producing Escherichia coli 10-3 after 18 to 24 hrs by NCCLS method; type: functional; summary of the method: as §1

Structure (SMILES) | MIC [µg/mL]
COc1cc(CN2CCN(c3cc4c(cc3F)c(=O)c(C(=O)O)cn4C3CC3)CC2)ccc1OCc1ccccc1 | > 128

tested on: Streptococcus pneumoniae; test: Antibacterial activity against Streptococcus pneumoniae 10-1 after 18 to 24 hrs by NCCLS method; type: functional; summary of the method: as §1

Structure (SMILES) | MIC [µg/mL]
COc1cc(CN2CCN(c3cc4c(cc3F)c(=O)c(C(=O)O)cn4C3CC3)CC2)ccc1OCc1ccccc1 | 16 (≈ 28.7 µM)

tested on: Enterococcus faecalis; test: Antibacterial activity against Enterococcus faecalis 10-7 after 18 to 24 hrs by NCCLS method; type: functional; summary of the method: as §1

Structure (SMILES) | MIC [µg/mL]
COc1cc(CN2CCN(c3cc4c(cc3F)c(=O)c(C(=O)O)cn4C3CC3)CC2)ccc1OCc1ccccc1 | 32 (≈ 57.4 µM)

tested on: Enterococcus faecium; test: Antibacterial activity against Enterococcus faecium 10-6 after 18 to 24 hrs by NCCLS method; type: functional; summary of the method: as §1

Structure (SMILES) | MIC [µg/mL]
COc1cc(CN2CCN(c3cc4c(cc3F)c(=O)c(C(=O)O)cn4C3CC3)CC2)ccc1OCc1ccccc1 | 16 (≈ 28.7 µM)

tested on: Klebsiella pneumoniae; test: Antibacterial activity against Klebsiella pneumoniae 10-3 after 18 to 24 hrs by NCCLS method; type: functional; summary of the method: as §1

Structure (SMILES) | MIC [µg/mL]
COc1cc(CN2CCN(c3cc4c(cc3F)c(=O)c(C(=O)O)cn4C3CC3)CC2)ccc1OCc1ccccc1 | 32 (≈ 57.4 µM)

tested on: Pseudomonas aeruginosa; test: Antibacterial activity against Pseudomonas aeruginosa 10-15 after 18 to 24 hrs by NCCLS method; type: functional; summary of the method: as §1

Structure (SMILES) | MIC [µg/mL]
COc1cc(CN2CCN(c3cc4c(cc3F)c(=O)c(C(=O)O)cn4C3CC3)CC2)ccc1OCc1ccccc1 | 64 (≈ 115 µM)

tested on: Pseudomonas aeruginosa; test: Antibacterial activity against Pseudomonas aeruginosa 10-9 after 18 to 24 hrs by NCCLS method; type: functional; summary of the method: as §1

Structure (SMILES) | MIC [µg/mL]
COc1cc(CN2CCN(c3cc4c(cc3F)c(=O)c(C(=O)O)cn4C3CC3)CC2)ccc1OCc1ccccc1 | 64 (≈ 115 µM)

tested on: Enterococcus faecium; test: Antibacterial activity against Enterococcus faecium 10-9 after 18 to 24 hrs by NCCLS method; type: functional; summary of the method: as §1

Structure (SMILES) | MIC [µg/mL]
COc1cc(CN2CCN(c3cc4c(cc3F)c(=O)c(C(=O)O)cn4C3CC3)CC2)ccc1OCc1ccccc1 | 32 (≈ 57.4 µM)

tested on: Mycobacterium tuberculosis; test: Antimycobacterial activity against Mycobacterium tuberculosis H37Rv ATCC 27294 by microplate alamar blue assay; type: functional
Summary of the method: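 Microplate Alamar Blue fluorescence assay on strain H37Rv ATCC 27294. MIC was the lowest concentration cutting fluorescence by ≥90% against the mean of replicate bacterium-only controls.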

Structure (SMILES) | MIC [µg/mL]
COc1cc(CN2CCN(c3cc4c(cc3F)c(=O)c(C(=O)O)cn4C3CC3)CC2)ccc1OCc1ccccc1 | 16 (≈ 28.7 µM)

tested on: Staphylococcus aureus; test: Antibacterial activity against methicillin-resistant Staphylococcus aureus 10-13 after 18 to 24 hrs by NCCLS method; type: functional; summary of the method: as §2

Structure (SMILES) | MIC [µg/mL]
COc1cc(CN2CCN(c3cc4c(cc3F)c(=O)c(C(=O)O)cn4C3CC3)CC2)ccc1OCc1ccccc1 | > 128

tested on: Staphylococcus aureus; test: Antibacterial activity against methicillin-resistant Staphylococcus aureus 10-15 after 18 to 24 hrs by NCCLS method; type: functional; summary of the method: as §2

Structure (SMILES) | MIC [µg/mL]
COc1cc(CN2CCN(c3cc4c(cc3F)c(=O)c(C(=O)O)cn4C3CC3)CC2)ccc1OCc1ccccc1 | > 128

tested on: Staphylococcus epidermidis; test: Antibacterial activity against methicillin-resistant Staphylococcus epidermidis 10-13 after 18 to 24 hrs by NCCLS method; type: functional; summary of the method: as §2

Structure (SMILES) | MIC [µg/mL]
COc1cc(CN2CCN(c3cc4c(cc3F)c(=O)c(C(=O)O)cn4C3CC3)CC2)ccc1OCc1ccccc1 | 64 (≈ 115 µM)

tested on: Staphylococcus epidermidis; test: Antibacterial activity against methicillin-sensitive Staphylococcus epidermidis 10-15 after 18 to 24 hrs by NCCLS method; type: functional; summary of the method: as §2

Structure (SMILES) | MIC [µg/mL]
COc1cc(CN2CCN(c3cc4c(cc3F)c(=O)c(C(=O)O)cn4C3CC3)CC2)ccc1OCc1ccccc1 | 32 (≈ 57.4 µM)
